Assay results reported in ChEMBL document CHEMBL4406862, “Chalcone derivatives targeting mitosis: synthesis, evaluation of antitumor activity and lipophilicity” (Eur J Med Chem, 2019).
Activity calls are given as the source filed them. The calls are words filed in the database; no cut-off is given here.

Columns and labels:
[1] = tested on: MCF7; assay: Antiproliferative activity against human MCF7 cells assessed as reduction in cell viability incubated for 48 hrs by sulforhodamine B assay; format: functional; conditions: MCF7, 48 h
Procedure, shortened: (§1)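 Cells in RPMI-1640 with 5% FBS, 37 °C, 5% CO2; seeded 0.05×10^6 cells/well, 24 h, then two-fold serial dilutions from 0 to 150 μM (DMSO up to 0.25%) for 48 h. TCA fixation, SRB stain 30 min, dye solubilized in 10 mM Tris, absorbance 515 nm. GI50 from dose-response curve; mean ± SD, at least three independent experiments in duplicate.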

[2] = Lipophilicity, log k of compound in DMPC/buffer incubated for 30 mins by spectrophotometry; format: physicochemical; conditions: 0.5 h
Procedure, shortened: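 DMPC liposomes made by thin-film hydration in HEPES buffer, extruded at 40 °C. Fixed compound concentration with DMPC 50–1000 μM, incubated 30 min at 37 °C, pH 7.4; spectra 250–500 nm against compound-free references. Second-derivative values fitted (nonlinear least squares) versus lipid concentration to give Kp; lipid molar volume 0.66 L mol⁻¹; mean ± SD of at least three experiments.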

[3] = Antiproliferative activity against human A375-C5 cells assessed as reduction in cell viability incubated for 48 hrs by sulforhodamine B assay; format: functional; conditions: A375-C5, 48 h; procedure, shortened: as §1
[4] = tested on: NCI-H460; assay: Antiproliferative activity against human NCI-H460 cells assessed as reduction in cell viability incubated for 48 hrs by sulforhodamine B assay; format: functional; conditions: NCI-H460, 48 h; procedure, shortened: as §1
[5] = n-Octanol/water partition coefficient, log P of the compound incubated for 30 mins by spectrophotometry; format: physicochemical
[6] = tested on: NCI-H460; assay: Induction of mitotic arrest in human NCI-H460 cells assessed as condensed chromosome at 3 times of GI50 incubated for 15 hrs by DAPI staining based phase contrast microscopy; format: functional, cell-based
Procedure, shortened: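 NCI-H460 treated 15 h at 3×GI50; DAPI staining of DNA viewed to detect condensed chromosomes of mitotic cells.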

[7] = tested on: NCI-H460; assay: Induction of mitotic arrest in human NCI-H460 cells assessed as abnormal mitotic spindle morphology at 3 times of GI50 incubated for 15 hrs by immunostaining based fluorescence microscopy; format: functional, cell-based
Procedure, shortened: (§2)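 NCI-H460 on poly-L-lysine coverslips treated 15 h at 3×GI50; fixed in 2% paraformaldehyde, 0.5% Triton X-100 permeabilization, 10% FBS blocking; mouse anti-α-tubulin (1:2500) then Alexa Fluor 488 secondary (1:1500); DAPI 2 µg/mL. Fluorescence microscopy of spindles; multipolar spindles as percentage of total spindles; mean ± SD, three independent experiments.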

[8] = tested on: NCI-H460; assay: Induction of mitotic arrest in human NCI-H460 cells assessed as accumulation of bright round shape cells at 3 times of GI50 incubated for 15 hrs by phase contrast microscopy; format: functional, cell-based
[9] = tested on: NCI-H460; assay: Induction of mitotic arrest in human NCI-H460 cells assessed as decrease in chromosome align at metaphase plate at 3 times of GI50 incubated for 15 hrs by DAPI staining based fluorescence microscopy; format: functional, cell-based; procedure, shortened: as §2
[10] = tested on: NCI-H460; assay: Induction of mitotic arrest in human NCI-H460 cells assessed as mitotic index at 3 times of GI50 incubated for 15 hrs by DAPI staining based phase contrast microscopy (reference value: 11.3 %); format: functional
[11] = tested on: NCI-H460; assay: Cytotoxicity against human NCI-H460 cells assessed as reduction in cell viability at 1 times of GI50 incubated for 48 hrs by MTT assay relative to control; format: functional
Procedure, shortened: (§3)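 MTT 0.5 mg/ml in serum-free medium 4 h; formazan dissolved in isopropanol/Triton/HCl 2 h; absorbance 570 nm. Viability relative to untreated cells; mean ± SD of at least three independent experiments.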

[12] = tested on: NCI-H460; assay: Potentiation of paclitaxel-induced cytotoxicity against human NCI-H460 cells assessed as reduction in cell viability at 1 times of GI50 incubated for 48 hrs by MTT assay (reference value: 92.3 %); format: functional; procedure, shortened: as §3
[13] = tested on: NCI-H460; assay: Potentiation of paclitaxel-induced cytotoxicity against human NCI-H460 cells assessed as reduction in cell viability at 0.5 times of GI50 incubated for 48 hrs by MTT assay (reference value: 92.3 %); format: functional; procedure, shortened: as §3
[14] = tested on: NCI-H460; assay: Induction of cell death in human NCI-H460 cells assessed as micronucleation at 3 times of GI50 incubated for 24 hrs by DAPI staining based fluorescence microscopy; format: functional
Procedure, shortened: (§4)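 NCI-H460 cells exposed 24 h, DAPI-stained for DNA, nuclear morphology and micronucleation examined by fluorescence microscopy.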

[15] = tested on: NCI-H460; assay: Cytotoxicity against human NCI-H460 cells assessed as reduction in cell viability at 0.5 times of GI50 incubated for 48 hrs by MTT assay relative to control; format: functional; procedure, shortened: as §3
[16] = tested on: NCI-H460; assay: Induction of mitotic arrest in human NCI-H460 cells assessed as multipolar spindles at 3 times of GI50 incubated for 15 hrs by fluorescence microscopy (reference value: 2 %); format: functional; procedure, shortened: as §2
[17] = tested on: NCI-H460; assay: Induction of cell death in human NCI-H460 cells assessed as abnormal nuclear morphology at 3 times of GI50 incubated for 24 hrs by DAPI staining based fluorescence microscopy; format: functional; procedure, shortened: as §4
[18] = tested on: NCI-H460; assay: Induction of mitotic arrest in human NCI-H460 cells assessed as mitotic index 1 uM incubated for 15 hrs by DAPI staining based phase contrast microscopy (reference value: 11.3 %); format: functional
[19] = tested on: NCI-H460; assay: Induction of mitotic arrest in human NCI-H460 cells assessed as accumulation of bright round shape cells at 1 uM incubated for 15 hrs by phase contrast microscopy; format: functional, cell-based
[20] = tested on: NCI-H460; assay: Cytotoxicity against human NCI-H460 cells assessed as reduction in cell viability at 25 nM incubated for 48 hrs by MTT assay; format: functional, cell-based; procedure, shortened: as §3

| SMILES | GI50 [1] | log Kp [2] | GI50 [3] | GI50 [4] | logP at 0.5 h [5] | further results |
| --- | --- | --- | --- | --- | --- | --- |
| COc1cc(/C=C/C(=O)c2cccs2)cc(OC)c1 | 7.7 µM | 3.41 | 4.15 µM | 7.12 µM | 3.14 | – |
| COc1cc(C2OC2C(=O)c2cccs2)cc(OC)c1OC (stereo not given) | 59.9 µM | 2.8 | 38.5 µM | 61.8 µM | 2.51 | – |
| COc1cc(C2OC2C(=O)c2cc(C)cs2)cc(OC)c1OC (stereo not given) | 14 µM | 3.75 | 6.63 µM | 16.9 µM | 2.5 | – |
| COc1cc(/C=C/C(=O)c2cc3cccc(O)c3o2)cc(OC)c1OC | 9.75 µM | 4.29 | 8.57 µM | 8.35 µM | 3.22 | Activity [6]: Active; Activity [7]: Active; Activity [8]: Active; Activity [9]: Active; Activity [10]: 25.8 - 49.37% |
| COc1ccc(/C=C/C(=O)c2ccc(OC)c(OC)c2)cc1OC | 13.2 µM | 3.51 | 3.81 µM | 8.95 µM | 3.27 | – |
| Cc1csc(C(=O)/C=C/c2ccc(Cl)c(Cl)c2)c1 | 22.5 µM | 2.8 | 12.1 µM | 15.5 µM | 4.65 | – |
| COc1cc(/C=C/C(=O)c2cc3ccccc3s2)cc(OC)c1OC | 6.89 µM | 3.68 | 6.9 µM | 6.61 µM | 4.19 | Activity [6]: Active; Activity [7]: Active; Activity [8]: Active; Activity [9]: Active; Activity [10]: 25.8 - 49.37% |
| COc1cc(/C=C/C(=O)c2ccc(C)s2)cc(OC)c1OC | 5.56 µM | 3.53 | 5.7 µM | 6.28 µM | 3.23 | Activity [6]: Active; Activity [11]: 67.9%; Activity [12]: 46.8%; Activity [7]: Active; Activity [13]: 51.8%; Activity [8]: Active; Activity [9]: Active; Activity [10]: 25.8 - 49.37%; Activity [14]: Active; Activity [15]: 96.9%; Activity [16]: 28%; Activity [17]: Active |
| COc1ccc(C(=O)/C=C/c2cc(OC)c(OC)c(OC)c2)cc1OC | 3.97 µM | 3.3 | 2.89 µM | 5.6 µM | 3.22 | – |
| COc1ccc(/C=C/C(=O)c2cc(C)cs2)cc1OC | 10.8 µM | 3.72 | 11.3 µM | 15.3 µM | 3.4 | – |
| COc1cc(OC)c(OC)cc1/C=C/C(=O)c1ccc(OC)c(OC)c1 | 8.52 µM | 3.35 | 7.1 µM | 8.74 µM | 3.24 | – |
| Cc1csc(C(=O)/C=C/c2cc(Cl)cc(Cl)c2)c1 | 12.2 µM | 4.43 | 7.14 µM | 11.8 µM | 4.67 | – |
| O=C(/C=C/c1ccc(Cl)c(Cl)c1)c1cccs1 | 12.1 µM | 2.77 | 7.25 µM | 8.44 µM | 4.35 | – |
| COC(=O)Nc1nc2cc(C(=O)c3cccs3)ccc2[nH]1 [NOCODAZOLE] | – | – | – | – | – | Activity [18]: 73.1%; Activity [19]: Active |
| COc1ccc(C(=O)/C=C/c2ccc(Cl)c(Cl)c2)cc1OC | 15.1 µM | 3.14 | 4.14 µM | 27.7 µM | 4.52 | – |
| COc1cc(/C=C/C(=O)c2cc(C)cs2)cc(OC)c1OC | 3.26 µM | 3.54 | 3.21 µM | 3.02 µM | 3.29 | – |
| O=C(/C=C/c1cc(Cl)cc(Cl)c1)c1cccs1 | 11.7 µM | 4.33 | 5.38 µM | 8.34 µM | 4.38 | – |
| COc1cc(/C=C/C(=O)c2cc(C)cs2)cc(OC)c1 | 4.28 µM | 3.52 | 3.33 µM | 4.44 µM | 3.43 | – |
| COc1cc(/C=C/C(=O)c2cccs2)cc(OC)c1OC | 5.95 µM | 3.49 | 3.63 µM | 5.06 µM | 2.99 | – |
| COc1cc(-c2cc(-c3cccs3)n[nH]2)cc(OC)c1OC | > 37.5 µM | 3.16 | > 37.5 µM | > 37.5 µM | 2.99 | – |
| COc1cc(OC)c(OC)cc1/C=C/C(=O)c1cccs1 | 12.6 µM | 3.49 | 11.1 µM | 13.6 µM | 3.02 | – |
| COc1ccc(/C=C/C(=O)c2cccs2)cc1OC | 23.9 µM | 3.62 | 17.8 µM | 17.8 µM | 3.07 | – |
| CC(=O)O[C@H]1C(=O)[C@@]2(C)[C@H]([C@H](OC(=O)c3ccccc3)[C@]3(O)C[C@H](OC(=O)[C@H](O)[C@@H](NC(=O)c4ccccc4)c4ccccc4)C(C)=C1C3(C)C)[C@]1(OC(C)=O)CO[C@@H]1C[C@@H]2O | – | – | – | – | – | Activity [20]: inactive |
| COc1cc(/C=C/C(=O)c2ccc(OC)c(OC)c2)cc(OC)c1 | 6.49 µM | 3.29 | 3.45 µM | 10.8 µM | 3.35 | – |
| COc1ccc(C(=O)/C=C/c2cc(Cl)cc(Cl)c2)cc1OC | 8.41 µM | 4.1 | 4.51 µM | 9.61 µM | 4.54 | – |
| COc1cc(-c2cc(-c3cc(C)cs3)n[nH]2)cc(OC)c1OC | 16.3 µM | 4.04 | 16.1 µM | 16.1 µM | 3.27 | – |
| COc1cc(OC)c(OC)cc1/C=C/C(=O)c1cc(C)cs1 | 10.1 µM | 3.6 | 6.96 µM | 7.48 µM | 3.31 | – |
